Source: PubChem (several laboratories)
In the library only some 2.8% were active in any assay of this set; here they are far more common.
pCIP destab = lowers stability of the mouse p/CIP coactivator protein | Q05BA5 | F442A p/CIP-EGFP cells, EGFP fluorescence, 16 h | decrease of EGFP signal, % at 10 µM | 290,000 compounds, 0.01% hits | AID 1984;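 active = EGFP signal decrease of at least 30% at 10 µM or well 3 SD below plate mean, unless failing retest; inactive = the rest, including hits failing retest or dose response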
AI-2 QS mod = modulates the Vibrio harveyi AI-2 quorum sensing system; Vibrio harveyi JMH597 AI-2 luminescence/OD600 ratio, 9 h; active compounds read low; strain lacks LuxN and CqsS sensors; 0 = neutral-control median; activity change, % at 7.5 µM; 300,000 compounds, 0.4% hits; in the data active = activity change below about -75%, passing the limit was not always enough; inconclusive = no clear call, values can overlap the other calls;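 note: luminescence divided by OD600 gain over 9 h not by final OD600 alone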
UBC13 polyUb = blocks human UBC13 polyubiquitin chain formation; P61088; TR-FRET; inhibition, % at 20 µM; 330,000 compounds, 0.47% hits; AID 485273; in the data active = inhibition above about 45%, passing the limit was not always enough; inconclusive = no clear call, values can overlap the other calls
Target sequence (P61088 whole entry, looked up): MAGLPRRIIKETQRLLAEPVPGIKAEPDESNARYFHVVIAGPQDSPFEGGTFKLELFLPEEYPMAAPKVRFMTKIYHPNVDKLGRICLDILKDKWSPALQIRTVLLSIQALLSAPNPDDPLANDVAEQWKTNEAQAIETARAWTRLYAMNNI
T cruzi inh = blocks replication of Trypanosoma cruzi; T. cruzi beta-gal in NIH3T3, luminescence, 90 h; inhibition, % (test concentration not listed); 300,000 compounds, 1.4% hits;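 active = mean inhibition across valid replicates above about 55%, limit read from the data; inconclusive = mean below that limit but half or more replicates reach it; inactive = mean below it, under half of replicates reach it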;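 note: signal also drops with host cell toxicity which is not excluded here; 0% = plate median of DMSO wells and 100% = zero luminescence signal; higher percent means less beta-gal luminescence so fewer parasites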
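Assay system: NIH/3T3 fibroblasts plus reporter T. cruzi. Amount: NIH/3T3 cells, 5,000 per well. Buffer or medium: DMEM, 2% fetal bovine serum. Doses: compound pinned at 50 nL/well, DMSO. Schedule: ≥90 h infection period, 3 h prior cell attachment. Signal: luminescent β-galactosidase signal after 60 min lysis. Read-out: parasite load inhibition, %.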
PP1 inh = counter-screen for PP5 inhibitors: inhibitors of human PP1-alpha; inhibition, % at 6.7 µM; AID 2235; purified PP1alpha, OMFP fluorescence; 320,000 compounds, 0.9% hits;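 active = inhibition above the mean inhibition of all tested compounds plus 3 SD, computed separately for each screening campaign, cut at about 15% in these data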
Target sequence (P62136 whole entry, looked up): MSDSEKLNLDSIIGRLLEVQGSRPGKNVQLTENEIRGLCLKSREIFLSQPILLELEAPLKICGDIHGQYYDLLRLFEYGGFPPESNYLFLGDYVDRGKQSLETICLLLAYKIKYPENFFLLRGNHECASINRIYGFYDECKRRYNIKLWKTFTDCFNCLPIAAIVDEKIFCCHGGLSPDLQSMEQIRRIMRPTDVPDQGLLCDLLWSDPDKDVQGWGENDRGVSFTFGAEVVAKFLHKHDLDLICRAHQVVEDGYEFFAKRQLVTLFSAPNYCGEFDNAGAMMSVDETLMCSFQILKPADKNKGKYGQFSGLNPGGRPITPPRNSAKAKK
The depositor's hits bear a star.

Screening COc1ccc(NC(=S)N=Nc2c(O)[nH]c3ccccc23)cc1 returned pCIP destab 3, AI-2 QS mod 34, UBC13 polyUb inconclusive, T cruzi inh 48 and PP1 inh 4.
O=S1(=O)C=C(Sc2nc3cc(Cl)ccc3o2)c2ccccc21 was read as pCIP destab 7, AI-2 QS mod -48, UBC13 polyUb -4, T cruzi inh 65* and PP1 inh 0.
`N#C/C(=C/c1ccc(N2CCCCCC2)o1)c1cccc(F)c1` gave pCIP destab -29, AI-2 QS mod 12, UBC13 polyUb -226, T cruzi inh 66* and PP1 inh 3.
Screening Cc1c(OCC(=O)NC(Cc2ccc(Cl)cc2)C(=O)O)ccc2c(-c3ccccc3)cc(=O)oc12 (stereo unspecified) returned pCIP destab -1, AI-2 QS mod -5, UBC13 polyUb -14, T cruzi inh -7 and PP1 inh 17*.
`Cc1cccc(Cn2c(N3CCN(C)CC3)nc3c2c(=O)n(C)c(=O)n3C)c1` gave pCIP destab -11, AI-2 QS mod 2, UBC13 polyUb -4, T cruzi inh -11 and PP1 inh 1.
O=C(OCC#CCSc1nnc(-c2cccc3ccccc23)o1)c1cc2ccccc2o1 was read as UBC13 polyUb 26.
Screening O=C(NC(=S)Nc1ccc(F)c(Cl)c1)C1CC1 returned pCIP destab -15, AI-2 QS mod -78*, UBC13 polyUb -2, T cruzi inh -16 and PP1 inh -2.
`COc1ccc(C(=O)N/N=C(\Cc2ncc[nH]2)c2ccccc2)cc1` gave pCIP destab -4, AI-2 QS mod 6, UBC13 polyUb -34, T cruzi inh 66* and PP1 inh -1.
CC(=O)NC(CC(=O)Nc1cc(Cl)ccc1-n1cncn1)c1ccccc1 (stereo unspecified) was read as AI-2 QS mod 6, UBC13 polyUb 0, T cruzi inh 3 and PP1 inh -2.
Screening Cn1c(N2CCCC2)nc2c1c(=O)[nH]c(=O)n2C returned pCIP destab -9, AI-2 QS mod -4, UBC13 polyUb -3, T cruzi inh -24 and PP1 inh -2.
For CCOc1cc(/C=N/NC(=O)CNc2ccc(C)cc2)ccc1OC(=O)c1ccccc1 the results were pCIP destab 0, AI-2 QS mod 122, UBC13 polyUb -23, T cruzi inh -11 and PP1 inh 15*.
Screening O=C(CCSc1ccc(Br)cc1)c1ccc(O)cc1 returned pCIP destab 0, AI-2 QS mod -77*, UBC13 polyUb 11, T cruzi inh 24 and PP1 inh 6.
`O=C(NC(=S)NCc1cccnc1)c1ccccc1F` gave pCIP destab -21, AI-2 QS mod 3, UBC13 polyUb 2, T cruzi inh 1 and PP1 inh 1.
For CCN(CC)S(=O)(=O)c1cccc(-c2nnc(SCCCC(=O)c3ccccc3)o2)c1 the results were pCIP destab 7, AI-2 QS mod 15, UBC13 polyUb 1, T cruzi inh 66* and PP1 inh 4.
`CCOC(=O)c1c(NC(=O)COc2ccccc2OCC)sc2c1CC(C)(C)NC2(C)C` gave AI-2 QS mod -8, UBC13 polyUb 14, T cruzi inh 44 and PP1 inh -1.
For COCCNCC(O)CON=C1c2ccccc2-c2ccccc21 (stereo unspecified) the results were pCIP destab -4, AI-2 QS mod 11, UBC13 polyUb -11, T cruzi inh -3 and PP1 inh 1.
`CN1CCN(c2nc(-c3cccnc3)nc3ccccc23)CC1` gave pCIP destab -14, AI-2 QS mod 4, UBC13 polyUb 2, T cruzi inh 47 and PP1 inh 0.
Screening CC(=O)c1ccc(NC(=O)CCCC(=O)c2ccccc2)cc1 returned pCIP destab 5, AI-2 QS mod 4, UBC13 polyUb 4, T cruzi inh -9 and PP1 inh -2.
Cc1c(NC(=O)CCN2C(=O)c3ccccc3C2=O)c(=O)n(-c2ccccc2)n1C was read as pCIP destab 3, AI-2 QS mod 7, UBC13 polyUb 9, T cruzi inh -1 and PP1 inh -1.
Screening CN(C(=O)CSc1ncnc2sc3c(c12)CCC3)C1CCS(=O)(=O)C1 (stereo unspecified) returned UBC13 polyUb 37 and PP1 inh -5.
COc1cc2c(cc1OC)CN(c1nc(-c3cccnc3)nc3ccccc13)CC2 was read as pCIP destab 2, AI-2 QS mod 13, UBC13 polyUb 17, T cruzi inh 55* and PP1 inh 1.
CC(C)=CC(=O)O[C@@H]1Cc2cc3ccc(=O)oc3cc2OC1(C)C was read as UBC13 polyUb -4 and PP1 inh -1.
`CC1(C)Cc2c(sc(NC(=O)COc3cccc4ccccc34)c2C#N)C(C)(C)N1` gave pCIP destab -3, AI-2 QS mod -2, UBC13 polyUb 21, T cruzi inh 9 and PP1 inh 15*.
Screening Cc1cnc(NS(=O)(=O)c2ccccc2)c(C)n1 returned pCIP destab -5, AI-2 QS mod 25, UBC13 polyUb 4, T cruzi inh -9 and PP1 inh -1.
O=C(CCOc1ccc(F)cc1)Nc1nccs1 was read as pCIP destab -10, AI-2 QS mod -4, UBC13 polyUb -7, T cruzi inh -9 and PP1 inh -5.
For CCC1CSC(Nc2ccc(C(=O)/C=C/c3ccc(Br)cc3)cc2)=N1 (stereo unspecified) the results were pCIP destab -10, AI-2 QS mod 3, UBC13 polyUb -4, T cruzi inh 45 and PP1 inh 15*.
For CCc1ccc(C(C(=O)NCc2ccccc2)N(C(=O)c2csnn2)C2CC2)cc1 (stereo unspecified) the results were pCIP destab 0, AI-2 QS mod 7, UBC13 polyUb 4, T cruzi inh 24 and PP1 inh 0.
Screening CN(C)c1ccc(-c2n(C)c3ccccc3[n+]2C)cc1 returned pCIP destab -37, AI-2 QS mod 6, UBC13 polyUb -3, T cruzi inh 73* and PP1 inh -4.
For Cc1cc(C)c(S(=O)(=O)NC(C)C)c(C)c1-n1cnnn1 the results were pCIP destab -1, AI-2 QS mod 33, UBC13 polyUb 7, T cruzi inh -17 and PP1 inh -4.
`Cc1cc(Br)c2c(c1)/C(=C/C(=O)c1cccs1)C(=O)N2` gave pCIP destab -6, AI-2 QS mod 16, UBC13 polyUb -1, T cruzi inh 58* and PP1 inh 2.
